DAGLB inh – blocks human DAGLB lipase activity. Q8NCG7. HEK293T DAGLB membrane lysate, EnzChek fluorogenic substrate. inhibition, % at 5.17 µM. 0.059% of 340,000 active. AID 504411; in the data active = inhibition above about 34%;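 note: 0% = enzyme with vehicle and 100% = wells lacking enzyme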
MPTP block – permeability transition pore inhibition; isolated mouse mitochondria, Ca2+ swelling absorbance, 30 min; inhibition, % at 10 µM; 1.4% of 360,000 active; AID 602449;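 active = inhibition of 50% or more, scaled per plate between neutral and stimulator controls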;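 note: 0% = DMSO wells given calcium and 100% = 1 mM EGTA wells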
TAAR1 antagonist – antagonists of human TAAR1; inhibition, % at 3 µM; 1.5% of 360,000 active; CHO RD-HGA16 TAAR1, Fluo-8 calcium fluorescence, antagonist;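 active = inhibition above a per-plate cutoff, the mean inhibition of test compounds on that plate plus 3 SD, cut at about 49% in these data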;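 note: 0% = DMSO plus EC80 beta-PEA response and 100% = DMSO alone without agonist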
Target sequence (Q96RJ0 whole entry, looked up): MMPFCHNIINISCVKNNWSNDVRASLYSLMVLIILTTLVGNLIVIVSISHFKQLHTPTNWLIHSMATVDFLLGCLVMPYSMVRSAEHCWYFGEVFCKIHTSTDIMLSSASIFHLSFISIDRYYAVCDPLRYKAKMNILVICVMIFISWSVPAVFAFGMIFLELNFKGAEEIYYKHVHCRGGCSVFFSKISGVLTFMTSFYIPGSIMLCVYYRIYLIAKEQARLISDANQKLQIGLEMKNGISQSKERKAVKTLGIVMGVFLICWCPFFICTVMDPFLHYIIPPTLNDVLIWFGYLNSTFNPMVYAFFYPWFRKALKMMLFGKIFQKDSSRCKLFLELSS
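Assay system: RD-HGA16 CHO cells with stable hTAAR1 and Gα16 / Reagent: EC80 β-phenethylamine stimulus / Doses: 3 µM, single point / Timing: dye loading 75 min at 37 °C, then 30 min room temperature / Measured by: Fluo-8 intracellular calcium dye fluorescence, real-time kinetic reads / Controls: vehicle wells and EC80 agonist wells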
GPR7 antag – human neuropeptides B/W receptor 1 antagonism | inhibition, % at 4.4 µM | 1.1% of 290,000 active | GPR7-expressing cells, fluorescence antagonist assay | P48145 | AID 1861; in the data active = inhibition above about 16%, passing the limit was not always enough;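 note: cells stimulated with the agonist NPW; 0% = agonist with vehicle and 100% = vehicle without agonist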
Target sequence (P48145 whole entry, looked up): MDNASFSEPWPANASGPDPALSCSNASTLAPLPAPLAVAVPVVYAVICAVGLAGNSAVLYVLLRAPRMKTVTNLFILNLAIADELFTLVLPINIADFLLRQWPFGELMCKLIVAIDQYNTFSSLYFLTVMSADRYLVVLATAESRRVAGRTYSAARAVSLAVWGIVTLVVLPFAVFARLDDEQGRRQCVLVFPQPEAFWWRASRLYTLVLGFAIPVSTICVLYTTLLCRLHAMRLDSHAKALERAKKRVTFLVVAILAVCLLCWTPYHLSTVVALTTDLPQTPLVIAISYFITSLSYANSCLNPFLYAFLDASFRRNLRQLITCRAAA
TAAR1 ag – human TAAR1 agonism | 0.99% of 360,000 active | Q96RJ0 | activation, % at 3 µM | CHO RD-HGA16 TAAR1, Fluo-8 calcium fluorescence; vehicle wells 0%, saturating PEA agonist 100%;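 active = activation above the mean activation of all test compounds in the run plus 3 SD, cut at about 38% in these data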
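Signal – calcium-sensitive Fluo-8 signal, excitation 470-495, emission 515-575 nm · System – RD-HGA16 (CHO) cells co-expressing Gα16 and hTAAR1 · Incubation – 17-24 h seeding, 75 min 37 °C dye, 30 min RT · Compound dosing – 3 µM single concentration · Repeats – no replicates (n 1)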
GPR7 antag conf – confirmation of human GPR7 antagonists; 52% of 2,400 active; shares compounds with GPR7 antag; GPR7-expressing cells, calcium fluorescence antagonist mode; inhibition, % at 4.4 µM; in the data active = inhibition above about 24%;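 note: stimulated with the GPR7 agonist NPW; 0% = agonist plus vehicle and 100% = vehicle alone without agonist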
MCHR1 antag – antagonizes human MCHR1, a GPR7 antagonist counter-screen. shares compounds with GPR7 antag. MCHR1-expressing cells, fluorescence antagonist assay. inhibition, % at 4.4 µM. 62% of 2,400 active; in the data active = inhibition above about 22%;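 note: 0% = vehicle with agonist and 100% = vehicle without agonist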
The depositor's hits bear a star; . = no result given. Sampled rows, rich in hits. Any-hit rate of the full collection: about 4%.

SMILES | DAGLB inh | MPTP block | TAAR1 antagonist | GPR7 antag | TAAR1 ag | GPR7 antag conf | MCHR1 antag
O=S(=O)(NC1CCCC1)c1ccc(S(=O)(=O)N2CCc3ccccc32)cc1 | -3 | 20 | 27 | 47* | 18 | 62* | 61*
CC1Oc2ccccc2C=C1/C=N/NC(=O)c1ccccc1 (stereo unspecified) | -2 | 9 | 9 | -3 | 1 | . | .
CC(C)(CO)NCc1c(OCc2ccc(Cl)cc2)ccc2ccccc12 | -2 | 3 | -5 | 32* | 10 | 27* | 15
O=C1NC(Cc2ccc(O)cc2)c2nc3cc(F)c(F)cc3c(=O)n2-c2cc3ccccc3cc21 (stereo unspecified) | -10 | 0 | 38 | . | 2 | . | .
C=CCN(CC=C)S(=O)(=O)c1ccc(NC(=S)NC(=O)Cc2ccc(OC)cc2)cc1 | -7 | -1 | 27 | 34* | 23 | 50* | 65*
Cc1ccsc1CCNC(=O)C1CCC(=O)N(CCc2cccc(F)c2)C1 (stereo unspecified) | 0 | -1 | -13 | -14 | 9 | . | .
Cc1ccc(OCCn2cc(C(=S)N3CCCC3)c3ccccc32)cc1C | -1 | -1 | 20 | 27* | 0 | 29* | 68*
NC(c1csc(Nc2ccccn2)n1)C1CCCCC1 (stereo unspecified) | . | 2 | 9 | . | 9 | . | .
CCOc1ccc(NS(=O)(=O)c2cccs2)cc1S(=O)(=O)N1CCCC1 | -2 | 1 | -21 | . | 1 | . | .
Cc1cccc(N2CCN(CC(=O)Nc3ccc(S(=O)(=O)N4CCOCC4)cc3)CC2)c1C | -2 | 2 | -1 | 33* | 9 | 3 | 35*
Cn1c(NCc2cccc(Br)c2)nc2ccccc21 | -9 | 0 | -5 | 1 | 14 | . | .
CCn1c(SCC(=O)Nc2ccc(C(C)=O)cc2)nc2ccccc21 | -6 | 7 | 16 | 30* | 3 | 4 | 20
COc1ccccc1N1CCN(C(c2ccc(F)cc2)c2nnnn2C(C)C)CC1 (stereo unspecified) | -1 | 0 | 0 | 43* | 1 | 22 | 12
COC(=O)c1cc2c(c3c4cc(C)ccc4n(S(=O)(=O)c4ccc(OC)cc4)c13)C(=O)N(C)C2 | . | . | -13 | . | -1 | . | .
Cc1nnc(SCC(=O)Nc2ccc(-c3nc4ccccc4s3)cc2)s1 | -2 | 16 | 0 | 0 | 4 | . | .
COc1cc(CNCc2ccccn2)ccc1OCc1ccc(Cl)c(Cl)c1 | -1 | 9 | -3 | 24* | 33 | 23 | 68*
CCCC(CCC)C(=O)Nc1ccc2c(c1)N(C(=O)CCN1CCN(C)CC1)c1ccccc1CC2 | 0 | -1 | 4 | 28* | 4 | 28* | 18
C=CCN1C(=O)CSc2ccc(C(=O)NCc3cccs3)cc21 | 1 | 0 | 0 | 28* | 3 | 10 | 13
COC(=O)CN(c1ccc(OC)cc1)S(=O)(=O)c1ccc(OC)c(OC)c1 | -6 | 2 | -4 | 13 | 5 | . | .
O=C(Cc1ccc(Cl)cc1)NN1C(=O)c2ccccc2C1=O | -2 | 1 | -9 | -3 | 9 | . | .
O=C(Cn1c(=O)cnc2ccccc21)N1CCN(S(=O)(=O)c2cccc([N+](=O)[O-])c2)CC1 | -3 | -1 | -2 | . | 3 | . | .
O=C(COC(=O)c1ccccn1)NCc1ccccc1Cl | -2 | -11 | -14 | 24* | 1 | 1 | 15
CCCNC(=O)c1nnsc1S(=O)(=O)c1ccc(Cl)cc1 | -8 | -1 | 24 | 35* | 3 | 79* | 102*
O=c1oc(Nc2cccc(F)c2)nc2ccccc12 | 9 | -4 | -13 | -3 | 8 | . | .
COc1ccc(OCc2nnc(SCC(=O)N3CCCC3)o2)cc1 | -1 | 2 | 3 | 24* | -2 | -1 | 7
SMILES | DAGLB inh | MPTP block | TAAR1 antagonist | GPR7 antag | TAAR1 ag | GPR7 antag conf | MCHR1 antag
O=P(Cc1cc(Br)cc(Br)c1OCCO)(c1ccccc1)c1ccccc1 | 2 | 3 | -23 | 33* | 5 | 39* | 20
CCNC(=O)c1cc2c(c(-c3cccc(-c4ccccc4F)c3)n1)[C@H](CCO)N(C(=O)CC)C2 | . | -1 | -12 | . | 2 | . | .
COc1ccc(-c2ccc(NC(=O)c3ccco3)cc2)nn1 | 2 | 0 | -5 | . | 3 | . | .
CCN(CC)c1ccc2nc3c4ccccc4c(=O)cc-3oc2c1 | . | . | 20 | 20 | 17 | . | .
CCOc1ccc(-c2nnc(N)s2)cc1 | 0 | 0 | 9 | 29* | -3 | -4 | -4
O=C(c1ccccc1)C12COc3ccccc3C1ON=C2c1ccccc1 (stereo unspecified) | . | . | -11 | . | 3 | . | .
O=C(c1csc2c1CCCC2)N1CCN(c2ccccc2)CC1 | -6 | -1 | -3 | 35* | 16 | 24 | 12
CC(=O)c1cccc(NC(=S)NCCC2=CCCCC2)c1 | -2 | 6 | -6 | 5 | 10 | . | .
COc1cccc(Oc2ccc(S(=O)(=O)N3CCCC3)cc2[N+](=O)[O-])c1 | -10 | 1 | -23 | 31* | -1 | -5 | 15
CCc1nn(CC(=O)N2CCN(CC)CC2)c(=O)c2cc3sccc3n12 | 4 | -2 | 7 | 21* | 1 | -9 | -3
CCCN1C(=O)c2[nH]nc(-c3ccccc3)c2C1c1ccc(C)cc1 (stereo unspecified) | . | . | -26 | . | 3 | . | .
COC(=O)/C(=C/c1ccco1)NC(=O)c1ccco1 | -2 | -1 | 5 | 100* | 7 | 0 | 8
C=CCn1c(SCC(=O)Nc2sccc2C(N)=O)nc2ccc(Cl)cc2c1=O | 2 | 1 | 29 | 2 | 17 | . | .
COC(=O)C1=C(C)N(Cc2cccc(C(F)(F)F)c2)C(=NCc2ccc(C(F)(F)F)cc2)NC1c1ccccc1C(F)(F)F (stereo unspecified) | . | . | -17 | . | 1 | . | .
CC(C)[C@H](NC(=O)c1ccc(Cl)cc1)C(=O)Nc1cccc(S(=O)(=O)N2CCOCC2)c1 | 0 | 1 | -13 | . | 0 | . | .
O=C(c1ccc(Br)cc1)C(CN1CCOCC1)c1ccccc1 (stereo unspecified) | 17 | -1 | 7 | 67* | 8 | 59* | 86*
CCc1c(-c2ccccc2)ncn1CCc1ccccc1OC | . | . | -6 | . | 11 | . | .
Cn1c(=O)c2c(nc(CN3CCc4ccccc4C3)n2Cc2cccc(Cl)c2)n(C)c1=O | 4 | -2 | -17 | 24* | 24 | 20 | 13
